Data: ChEMBL document CHEMBL1156678, “A new class of analgesic agents toward prostacyclin receptor inhibition: synthesis, biological studies and QSAR analysis of 1-hydroxyl-2-substituted phenyl-4,4,5,5-tetramethylimidazolines” (Eur J Med Chem, 2008)

Tests used:
Mus musculus [1] = experiment: Thrombotic toxicity in ICR mouse assessed as tail bleeding time at 1.3 mmol/kg, ip after 60 mins; type: organism-based; settings: in vivo, 1 h
In short: (§1)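 Male ICR mice (25 ± 2 g) were kept one day on a 12/12 h light/dark cycle at 21 ± 2 °C. Each received a single i.p. dose of 1.30 mmol/kg in saline/DMSO/Tween-80 (0.2/0.01/0.02 ml), or the solvent only. The restrained mouse had 1 mm cut from the tail before dosing and at 5, 15, 30 and 60 min. Bleeding time (s) is reported as mean ± SD.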

[2] = Cardiovascular toxicity in rat aorta assessed as inhibition of noradrenaline-induced vasoconstriction at 5 mM relative to control; type: tissue-based; settings: isolated rat aorta
In short: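 Rat aortic strips were contracted with noradrenaline, washed, stabilized for 30 min, and contracted again. At peak contraction, compound was added (final 5 × 10^-3 M) or vehicle alone. The relaxant response was recorded as percentage inhibition of the contraction.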

Mus musculus [3] = experiment: Analgesic activity in ICR mouse assessed as pain threshold variation at 0.13 mmol/kg, ip after 30 mins by tail flick test relative to control; type: functional
In short: (§2)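 Male ICR mice (25 ± 2 g), kept on a 12/12 h light/dark cycle at 21 ± 2 °C for one day before use. Each received a single i.p. injection in 0.2 ml saline + 0.01 ml DMSO + 0.02 ml Tween-80. Vehicle-only mice served as controls. Basal tail-flick threshold was measured four times (BPT). Thresholds were then read every 30 min for 150 min. PTV = (post-dose threshold − BPT)/BPT. n = 10, x ± SD.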

Mus musculus [4] = experiment: Analgesic activity in ICR mouse assessed as pain threshold variation at 0.13 mmol/kg, ip after 60 mins by tail flick test relative to control; type: functional; in short: as §2
Mus musculus [5] = experiment: Analgesic activity in ICR mouse assessed as pain threshold variation at 0.13 mmol/kg, ip after 90 mins by tail flick test relative to control; type: functional; in short: as §2
Mus musculus [6] = experiment: Analgesic activity in ICR mouse assessed as pain threshold variation at 0.13 mmol/kg, ip after 120 mins by tail flick test; type: functional; in short: as §2
Mus musculus [7] = experiment: Analgesic activity in ICR mouse assessed as pain threshold variation at 0.13 mmol/kg, ip after 150 mins by tail flick test; type: functional; in short: as §2
Mus musculus [8] = experiment: Thrombotic toxicity in ICR mouse assessed as tail bleeding time at 1.3 mmol/kg, ip after 5 mins; type: organism-based; settings: in vivo; in short: as §1
Mus musculus [9] = experiment: Thrombotic toxicity in ICR mouse assessed as tail bleeding time at 1.3 mmol/kg, ip after 15 mins; type: organism-based; settings: in vivo, 0.25 h; in short: as §1
Mus musculus [10] = experiment: Thrombotic toxicity in ICR mouse assessed as tail bleeding time at 1.3 mmol/kg, ip after 30 mins; type: organism-based; settings: in vivo, 0.5 h; in short: as §1

SMILES | Activity (Mus musculus [1]) | inhibition at 5000 µM [2] | Activity (Mus musculus [3]) | Activity (Mus musculus [4]) | Activity (Mus musculus [5]) | Activity (Mus musculus [6]) | Activity (Mus musculus [7]) | Activity (Mus musculus [8]) | Activity (Mus musculus [9]) | Activity (Mus musculus [10])
CN(C)c1ccc(C2=NC(C)(C)C(C)(C)N2O)cc1 | 119 s | 6.63% | 34.3% | 39.44% | 40.17% | 37.34% | 31.27% | 117 s | 117 s | 117 s
COc1cc(C2=NC(C)(C)C(C)(C)N2O)ccc1O | 117 s | 20.6% | 47.57% | 61.52% | 60.65% | 52.21% | 40.56% | 119 s | 118 s | 119 s
CC1(C)N=C(c2ccccc2[N+](=O)[O-])N(O)C1(C)C | 118 s | 30.2% | 28.95% | 45.14% | 45.93% | 50.91% | 40.04% | 119 s | 119 s | 119 s
COc1ccc(C2=NC(C)(C)C(C)(C)N2O)cc1 | 118 s | 19.7% | 64.55% | 76.13% | 66.49% | 65.23% | 46.74% | 119 s | 118 s | 118 s
CC1(C)N=C(c2ccccc2O)N(O)C1(C)C | 118 s | 22.9% | 50.76% | 49.93% | 68.27% | 73.13% | 67.3% | 118 s | 117 s | 119 s
Cc1ccc(C2=NC(C)(C)C(C)(C)N2O)cc1 | 119 s | 16.7% | 42.06% | 55.16% | 48.82% | 39.96% | 45.41% | 119 s | 118 s | 117 s
CC1(C)N=C(c2cccc([N+](=O)[O-])c2)N(O)C1(C)C | 117 s | 31.8% | 52.76% | 62.07% | 63.46% | 60.26% | 70.83% | 117 s | 118 s | 119 s
COc1ccc(C2=NC(C)(C)C(C)(C)N2O)c(OC)c1 | 117 s | 23.3% | 52.93% | 44.85% | 44.96% | 38.34% | 37.89% | 118 s | 118 s | 119 s
CC1(C)N=C(c2ccc3c(c2)OCO3)N(O)C1(C)C | 118 s | 21.9% | 58.82% | 68.46% | 67.15% | 59.77% | 60.22% | 120 s | 119 s | 119 s
CC1(C)N=C(c2ccc(Cl)c(Cl)c2)N(O)C1(C)C | 117 s | 22.8% | 20.52% | 21.43% | 41.9% | 40.17% | 50.62% | 118 s | 118 s | 118 s
CC1(C)N=C(c2ccc(O)cc2)N(O)C1(C)C | 119 s | 13.6% | 57.6% | 74.74% | 79.8% | 53.45% | 27.62% | 116 s | 118 s | 119 s
CC1(C)N=C(c2ccccc2)N(O)C1(C)C | 117 s | 22.9% | 43.67% | 37.68% | 37.07% | 37.41% | 35.48% | 117 s | 119 s | 118 s
CC1(C)N=C(c2ccc(Cl)cc2Cl)N(O)C1(C)C | 119 s | 15.9% | 46.97% | 46.31% | 44.1% | 46.12% | 45.99% | 117 s | 117 s | 119 s
CC1(C)N=C(c2ccc([N+](=O)[O-])cc2)N(O)C1(C)C | 117 s | 32.7% | 44.15% | 38.32% | 36.31% | 35.97% | 47.81% | 118 s | 117 s | 117 s
COc1ccc(C2=NC(C)(C)C(C)(C)N2O)cc1OC | 118 s | 17.9% | 50.9% | 50.12% | 54.54% | 38.43% | 35.37% | 117 s | 117 s | 118 s
COc1ccc(C2=NC(C)(C)C(C)(C)N2O)cc1O | 119 s | 35.1% | 44.33% | 59.85% | 60.71% | 50.77% | 41.62% | 120 s | 118 s | 117 s
CC1(C)N=C(c2cccc(O)c2)N(O)C1(C)C | 119 s | 46.3% | 50.69% | 59.38% | 59.94% | 77.78% | 72.88% | 117 s | 119 s | 118 s
